Experiments:
[1] = test system: Mus musculus; test: Tested for in vivo antiviral activity against semliki forest virus in mice after peroral administration; format: functional; conditions: po
Method in brief: (§1)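 Mice got a single compound dose by the stated route 18 h before a lethal ip Semliki Forest virus challenge, 24 mice per group. ED50 is the minimum dose protecting 50% of mice, calculated by probit analysis of variance, in mg/kg.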

[2] = test system: L929; test: Serum interferon response from a single ip administration of 800 mg/kg employing a plaque-reduction assay.(VSV on L929 cells); range 50-500; format: functional, Mus musculus; conditions: route intraperitoneal
Method in brief: (§2)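 Serum interferon measured after one ip dose of 800 mg/kg, titrated by VSV plaque reduction on L929 cells. Peak titre within 24 h scored: +++ ≥2000, ++ ≈500-1000, + ≈50-500, ± ≈10-50 units/mL.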

[3] = test system: Mus musculus; test: Tested for in vivo antiviral activity against semliki forest virus in mice after subcutaneous administration; format: functional; conditions: sc; method in brief: as §1
[4] = test system: Human alphaherpesvirus 1; test: Protective index was measured on herpes simplex virus type 1(HSV-1) infected mice. at dose of 100 mg/kg/day; ip; format: functional; conditions: route intraperitoneal
[5] = test system: Mus musculus; test: Tested for in vivo antiviral activity against semliki forest virus in mice after intraperitoneal administration; format: functional; conditions: ip; method in brief: as §1
[6] = test system: L929; test: Serum interferon response from a single ip administration of 800 mg/kg employing a plaque-reduction assay.(VSV on L929 cells); range 500-1000; format: functional, Mus musculus; conditions: route intraperitoneal; method in brief: as §2
[7] = test system: Human alphaherpesvirus 1; test: Protective index was measured on herpes simplex virus type 1(HSV-1) infected mice. at a dose of 200 mg/kg/day, ip; format: functional; conditions: route intraperitoneal
Method in brief: (§3)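 Mice inoculated ip with 5.6 × 10^4 pfu HSV-1. Compound given ip in saline at the stated (mg/kg)/day at -40, -28, -20, -3 and +3 h relative to infection. Protection index = (control mortality − treated mortality)/control mortality; >0.25 counted as active.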

[8] = test system: L929; test: Serum interferon response from a single ip administration of 800 mg/kg employing a plaque-reduction assay.(VSV on L929 cells); format: functional, Mus musculus; conditions: route intraperitoneal; method in brief: as §2
[9] = test system: Human alphaherpesvirus 1; test: Protective index was measured on herpes simplex virus type 1(HSV-1) infected mice at 150 mg/kg/day; format: functional; method in brief: as §3
[10] = test system: Human alphaherpesvirus 1; test: Protective index was measured on herpes simplex virus type 1(HSV-1) infected mice, at a dose of 100 mg/kg/day; ip; format: functional; conditions: route intraperitoneal
[11] = test system: Human alphaherpesvirus 1; test: Protective index was measured on herpes simplex virus type 1(HSV-1) infected mice, at dose of 100 mg/kg/day; ip; format: functional; conditions: route intraperitoneal
[12] = test system: Human alphaherpesvirus 1; test: Protective index was measured on herpes simplex virus type 1(HSV-1) infected mice, at dose of 200 mg/kg/day; ip; format: functional; conditions: route intraperitoneal; method in brief: as §3
[13] = test system: Human alphaherpesvirus 1; test: Protective index was measured on herpes simplex virus type 1(HSV-1) infected mice, at a dose of 200 mg/kg/day; ip; format: functional; conditions: route intraperitoneal; method in brief: as §3

Structure (SMILES)	ED50 [1] [mg/kg]	ED50 [3] [mg/kg]	ED50 [5] [mg/kg]	Interferon response [8]	other results
Nc1nc(O)c(I)c(-c2ccccc2)n1	> 400	25	50		Interferon response [2]: 500 mL; Protection index [4]: 0.86
Cc1nc(N)nc(O)c1I			200		Interferon response [6]: 1000 mL; Protection index [7]: 0.16
Cc1nc(N)nc(O)c1Br			250	1000 mL	Protection index [9]: 0.4
CCCc1c(O)nc(N)nc1-c1ccccc1			> 400		Protection index [10]: 0.13
CCOCCc1c(O)nc(N)nc1-c1ccccc1	> 400	> 400	> 800		Protection index [10]: 0.15
Cc1c(O)nc(N)nc1-c1ccccc1			185	>=2000 ml	Protection index [11]: 0.35
Nc1nc(O)c(Cl)c(-c2ccccc2)n1	90	105	100	>=2000 ml	Protection index [12]: 0.62
Nc1nc(=O)c(Br)c(-c2ccccc2)[nH]1 [BROPIRIMINE]	100	50	100	>=2000 ml	
C#CCc1c(O)nc(N)nc1-c1ccccc1	> 400		130		
CCc1c(O)nc(N)nc1-c1ccccc1	280	> 400	45		Interferon response [6]: 1000 mL; Protection index [13]: 0.57
C=CCc1c(O)nc(N)nc1-c1ccccc1	> 400	> 400	95		Interferon response [2]: 50 mL; Protection index [13]: 0.43
